# The entries come from a sample that favours hits as a whole.
# Insulin prom act = TRM-6 insulin promoter activation; TRM-6 cells (human fetal islet line), insulin promoter eGFP reporter, imaging; plate-scaled: unstimulated 0, stimulated control 100; activation, % at 2 µM; actives 0.81% (n = 130,000);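 active = activation at 2 µM above a set limit, confirmed on inspection of the cell images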;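 note: share of cells whose green reporter signal exceeds an intensity cutoff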
#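 System – TRM-6 insulin promoter–eGFP reporter cells · Probe or stimulus – 0.75 µM tamoxifen as reporter inducer · Dosing – single-point 2 µM compound dose · Incubation – tamoxifen pre-incubation 15 h overnight, then compound exposure 48 h at 37 °C · Measured by – fixed-cell fluorescence microscopy, eGFP plus Hoechst · Evaluation – percent GFP-positive cells normalized to per-plate controls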
# * marks the source's active call; other numbers are inactive results.
SMILES,Insulin prom act
CCC1CCCCN1CCCNC(=O)C1CCN(S(=O)(=O)N2CCCCC2)CC1 (stereo not drawn),215*
COc1cc(C(=O)Nc2ccccn2)cc(OC)c1OC,10
CCN(CC)S(=O)(=O)c1ccc(C(=O)Nc2ccc(Cc3ccncc3)cc2)cc1,-7
CC(C)(C)C(=O)C(CO)(Oc1ccc(Cl)cc1)n1cncn1 (stereo not drawn),10
Cc1c(C(=O)OC(C)C)sc(NC(=O)C2CCCO2)c1C(=O)OC(C)C (stereo not drawn),3
CCOc1cc(S(=O)(=O)n2nc(C)cc2C)ccc1F,-50
Clc1ccc(-c2nc(Cc3ccccc3)no2)cc1,84*
COc1ccc(S(=O)(=O)N(C)CC(=O)NCCC2=CCCCC2)cc1C,193
Cc1nc([N+](=O)[O-])c(C(=O)OCc2cccc(Br)c2)n1C,-7
CCOc1ccccc1OCC(=O)Nc1nnc(COC)s1,-9
O=S(=O)(c1cccc(S(=O)(=O)N2CCC(Cc3ccccc3)CC2)c1)N1CCOCC1,3
O=C(CSc1nnc(-c2ccco2)n1-c1ccccc1)N1CCOCC1,3
O=C(COc1cccc(Cl)c1)Nc1ccc(N2CCOCC2)cc1,0
CCOC(=O)N1CCC(=NNC(=O)c2cc3ccccc3cc2O)CC1,8
CN1CC2([N+](=O)[O-])CC=C(OCCO)C([N+](=O)[O-])(C1)C2 (stereo not drawn),-8
CC[n+]1c(C=C2C=C(C)OC(C)=C2)sc2ccccc21,809*
CCCCn1c2ccc(F)cc2c2nnc(NN)nc21,-3
O=C(Nc1ccc(Cl)cn1)c1ccc(-c2cc(Cl)ccc2Cl)o1,3
COc1ccc(F)cc1S(=O)(=O)NC1CCCC1,83*
Cc1ccc(S(=O)(=O)n2c3ccc(Cl)cc3c3nc(C)sc32)cc1,-80
C=CCn1c(CCNC(=O)c2cccs2)nnc1SCC(=O)c1ccc(Br)cc1,-7
O=C(Nn1cnnc1)c1cccc(S(=O)(=O)N2CCOCC2)c1,7
CC1CCc2cc(F)ccc2N1S(=O)(=O)c1ccc(Cl)nc1 (stereo not drawn),3
CCOc1ccc(S(=O)(=O)NCC(=O)N(C)Cc2cccnc2)cc1,79*
Cc1cc(-c2ccccc2)n2nc(C)c(C#N)c2n1,-3
SMILES,Insulin prom act
CC1CCCC(C)N1C(=O)C1CCCCC1 (stereo not drawn),-7
O=C(Cc1ccc(-c2ccccc2)cc1)NNC(=S)NCc1ccco1,0
O=C(CC1CC2CCC1C2)OCC(=O)c1c[nH]c2ccccc12 (stereo not drawn),-6
CCC(CC)C(=O)N1CCN(Cc2nc3ccccc3c(=O)[nH]2)CC1,-10
CS(=O)(=O)N(CC(=O)NCc1ccco1)c1ccccc1Cl,-7
Cc1ccccc1OCC(=O)NC1=NCCS1,5
CC1(C)Cc2c(sc(NC(=S)NC(=O)c3ccccc3)c2C(=O)O)CO1,0
c1ccc(-c2nnc(OCCN3CCOCC3)c3ccccc23)cc1,3
CCn1c(Cc2ccccc2)nnc1SCC(=O)Nc1ccc(OC)cc1,7
C=CCn1cc(C(=O)N2CCc3ccccc3C2)c(=O)c2cc(S(=O)(=O)N(CC)CC)ccc21,400*
CC1CCc2sc(C(=O)N=Nc3c(O)[nH]c4ccccc34)cc2C1 (stereo not drawn),8
COC(=O)C(C(=O)N1CCN(C)CC1)C1CCCCCC1 (stereo not drawn),431*
CC1=C(C(=O)OCCOc2ccccc2)C(c2ccsc2)NC(=O)N1C (stereo not drawn),0
Cc1occc1-c1nnc(SCC(=O)NCCc2ccccc2)n1C(C)c1ccccc1 (stereo not drawn),9
CCOc1ccccc1NC(=S)N1CCN(c2nc(-c3cccc(OC)c3)cs2)CC1,0
C=CCn1c(CNC(=O)c2ccccc2C)nnc1SCC(=O)NC1CCCC1,305
COc1cccc(NC(=S)N(CCc2c(C)[nH]c3ccc(C)cc23)Cc2cccs2)c1,-5
CN(C)c1ccc(/C=C/C=C2/SC(=S)N(c3ccccc3)C2=O)cc1,296*
COc1cccc(CSc2nc3cc4c(cc3cc2C)OCCO4)c1,3
CC(C)(C)NC(=O)CN(C(=O)CS(=O)CC(=O)Nc1ccc(F)cc1)c1ccc(Cl)cc1 (stereo not drawn),3
COc1ccc(CNC(=O)C(c2ccncc2)N(C(=O)Cc2cccs2)c2ccc(C)cc2)cc1 (stereo not drawn),0
Cc1ccccc1NC(=O)CSc1nc2n(n1)CCCCC2,-4
Cn1cccc1/C=C(/C#N)c1ccc(F)cc1,438*
COc1cc(C2C3CN(C)CC=C3C(C#N)=C(N)C2(C#N)C#N)ccc1OC(C)C (stereo not drawn),257*
Cc1cc(C(F)(F)F)nc(SCC(=O)Nc2ccccc2)n1,376
SMILES,Insulin prom act
CN1CCN(S(=O)(=O)c2ccc(Oc3ccc(F)c(Cl)c3)nc2)CC1,-5
CS(=O)(=O)N(CC(=O)NC1CCCC1)c1ccc2c(c1)OCCO2,5
O=c1cc(-c2ccccc2)n(S(=O)(=O)c2ccc3ccccc3c2)o1,0
Cc1c(C(=O)NN)nn(-c2ccc(Cl)cc2)c(=O)c1C#N,0
CC(=O)OCC1O[C@@H](O[C@@H]2C[C@H]3C(C)(C)[C@H](OC(C)=O)CC[C@]3(C)[C@H]3CC[C@]45C[C@]4(CC[C@H]5[C@@H](C)C[C@@H](O)[C@H](O)C(C)(C)O)[C@@]32C)[C@H](O)[C@@H](O)[C@@H]1O (stereo partly drawn),0
CCCCOC(=O)c1ccc(N/C(=N\S(=O)(=O)c2ccccc2)c2ccccc2)cc1,-6
Clc1ccccc1Cn1nnc(-c2cccs2)n1,569*
